Published values collected from several papers.
Protocols differ between the studies behind these lines.
Target: Dual specificity protein kinase CLK4 (CLK4, Homo sapiens, UniProt Q9HAZ1)

Compound	assay	setting	endpoint	result
Cc1ccc(NC(=O)c2ccc(CN3CCN(C)CC3)cc2)cc1Nc1nc(-c2cccnc2)cs1	cell-free assay	0.5 µM	remaining signal	93.3%
CCCOc1ccc([C@@H]2[C@@H](C(=O)O)[C@H](c3ccc4c(c3)OCO4)CN2CC(=O)Nc2c(CC)cccc2CC)cc1	cell-free assay, competition with immobilised ligand	1 µM	remaining binding	89%
Oc1ccc(-c2nc(-c3ccncc3)c(-c3ccc(F)cc3)[nH]2)cc1	cell-free assay	0.5 µM	remaining signal	106%
Cc1sc(C(=O)NC2COC2)cc1-n1cc(NC(=O)Nc2c(F)cccc2Cl)cn1	enzyme activity, inhibitor	10 µM	remaining activity	102%
Oc1cccc(-c2nc(N3CCOCC3)c3oc4ncccc4c3n2)c1	cell-free assay	0.5 µM	remaining signal	81.5%
NS(=O)(=O)c1cc(NC(=O)Cc2ccccc2)ccc1Oc1cccc(Cl)c1	cell-free assay, competition with immobilised ligand	1 µM	remaining binding	83%
Cn1cncc1C1=CN(c2ncnc3[nH]cnc23)CCS1	enzyme activity, inhibitor, radiometric	2 µM	inhibition	84.7%
O=C1NC(=O)c2cc(Nc3ccc(F)cc3)c(Nc3ccc(F)cc3)cc21	cell-free assay	0.5 µM	remaining signal	88.6%
Cc1ccc(NC(=O)c2ccc(C)c(C(F)(F)F)c2)cc1C#Cc1nn(C2CCC(O)CC2)c2ncnc(N)c12 (stereo not drawn)	cell-free assay	10 µM	remaining signal	58%
Cc1ccc(C(=O)Nc2ccc(CN3CCN(C)CC3)c(C(F)(F)F)c2)cc1C#Cc1cnc2cccnn12	enzyme activity, inhibitor	23.5 nM	remaining activity	54%
COc1cc(-c2cc(-c3ccc(N4CCNCC4)cc3)cnc2C)cc(OC)c1OC	enzyme activity, inhibitor	1 µM	inhibition	7%
CN(c1ccnc(CNc2nc(Nc3ccc4c(c3)CC(=O)N4)ncc2C(F)(F)F)n1)S(C)(=O)=O	binding, competition with immobilised ligand	1 µM	remaining binding	1.4%
CCN1/C(=C/C(C)=O)Sc2ccc(OC)cc21	cell-free assay	0.5 µM	remaining signal	18.5%
CCOCCn1cc(C(=O)Nc2ccc(-n3nc(-c4cccnc4)cc3C(F)(F)F)cn2)ccc1=O	cell-free assay, competition with immobilised ligand	1 µM	remaining binding	100%
CS(=O)(=O)Nc1cccc(-c2csc(NC(=O)CSc3nc4nccnc4c(=O)n3CCc3ccccc3)n2)c1	enzyme activity, inhibitor	10 µM	inhibition	14%
Cc1cnc(NC2CCOCC2)nc1-n1cnc(C(=O)NC(CN)c2cc(F)cc(Cl)c2)c1 (stereo not drawn)	enzyme activity, inhibitor, radiometric	1 µM	remaining activity	63%
Cn1cnc(Br)c1C1=CN(c2ncnc3[nH]cnc23)CCS1	enzyme activity, inhibitor, radiometric	2 µM	inhibition	98.8%
O=C(NC[C@@H]1[C@H]2CN(C(=O)OCc3cc(C(F)(F)F)cc(C(F)(F)F)c3)C[C@@H]12)c1ccc2[nH]nnc2c1	cell-free assay, competition with immobilised ligand	1 µM	remaining binding	98%
CN(CCCC(F)(F)F)c1nccc(-c2cnn3ncccc23)n1	binding	1 µM	remaining binding	25%
COc1cccc(CNC(=O)c2nc3scc(COCc4ccc(C(=O)O)cc4)c3c(=O)[nH]2)c1	cell-free assay, competition with immobilised ligand	1 µM	remaining binding	94.4%
CC(C)(C)c1nc2c(s1)c1nc(N)ncc1c1ccc(NS(=O)(=O)c3c(F)cccc3F)c(F)c12	enzyme activity, inhibitor, radiometric	1 µM	remaining activity	81%
